Values after ≈ are worked out from the molar mass of the structure shown.
Assays:
[1] = Cytotoxicity against rat H9c2 cells assessed as cell viability at 1.57 to 200 mg/mL after 48 hrs by MTT assay; format: cell-based; settings: read-out: Activity
In short: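 Subconfluent H9c2 cardiac myoblasts treated with increasing concentrations for 48 h at 37 °C in 5% CO₂, alongside untreated cells. Then washed in PBS and given MTT (5 mg/mL) for 45 min at 37 °C. Crystals dissolved in acid isopropanol, absorbance read at 570 nm. Viability is absorbance of treated relative to untreated cells. Triplicate. DMSO and amoxicillin controls.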

Staphylococcus aureus [2] = assay: Antibacterial activity against Staphylococcus aureus measured at MIC after 18 hrs by halo zone test; format: functional
In short: (§1)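 Disk diffusion. Strains subcultured 18 h at 37 °C in BHI, then suspended in saline by McFarland to about 10⁵ CFU/mL. Suspension mixed 1:1 with antibiotic agar at 40 °C and plated. 6.0 mm paper disks loaded with dilutions from a DMSO stock (1 mg per 100 of DMSO). Incubated 18 h at 36 °C. Inhibition zone (mm) measured at the MIC. Amoxicillin and DMSO disks as controls.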

Staphylococcus aureus [3] = assay: Antibacterial activity against Staphylococcus aureus after 18 hrs by macro-dilution test; format: functional
In short: (§2)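 Tube macro-dilution. Compounds in DMSO serially diluted to final […]. 24 h old inoculum added to each tube. Standard inoculum […]. Incubated 18 h at 37 °C. MIC is the lowest concentration with no visible growth, read visually. DMSO negative and amoxicillin positive controls.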

Streptococcus pyogenes [4] = assay: Antibacterial activity against Streptococcus pyogenes after 18 hrs by macro-dilution test; format: functional; in short: as §2
Streptococcus pyogenes [5] = assay: Antibacterial activity against Streptococcus pyogenes measured at MIC after 18 hrs by halo zone test; format: functional; in short: as §1
Salmonella typhimurium [6] = assay: Antibacterial activity against Salmonella Typhimurium measured at MIC after 18 hrs by halo zone test; format: functional, Salmonella enterica subsp. enterica serovar Typhimurium; in short: as §1
Salmonella typhimurium [7] = assay: Antibacterial activity against Salmonella Typhimurium after 18 hrs by macro-dilution test; format: functional, Salmonella enterica subsp. enterica serovar Typhimurium; settings: Salmonella enterica; in short: as §2
Escherichia coli [8] = assay: Antibacterial activity against Escherichia coli measured at MIC after 18 hrs by halo zone test; format: functional; in short: as §1
Escherichia coli [9] = assay: Antibacterial activity against Escherichia coli after 18 hrs by macro-dilution test; format: functional; in short: as §2
[10] = in the assay text read “1.57 to 200 ug/mL” for “1.57 to 200 mg/mL”

| Structure (SMILES) | MIC (Staphylococcus aureus [3]) [mg/L] | MIC (Streptococcus pyogenes [4]) [mg/L] | MIC (Salmonella typhimurium [7]) [mg/L] | MIC (Escherichia coli [9]) [mg/L] | viability at 48 h [1, 10] [%] | inhibition zone (IZ) (Staphylococcus aureus [2]) [mm] | inhibition zone (IZ) (Streptococcus pyogenes [5]) [mm] | inhibition zone (IZ) (Salmonella typhimurium [6]) [mm] | inhibition zone (IZ) (Escherichia coli [8]) [mm] | viability at 48 h [1] [%] |
| --- | --- | --- | --- | --- | --- | --- | --- | --- | --- | --- |
| CC(=O)N(C1=NN(C(C)=O)C(c2cc3cccc(C)c3nc2Cl)S1)c1ccccc1C (configuration not stated) | 64 (≈ 141 µM) | 32 (≈ 70.6 µM) | 32 (≈ 70.6 µM) | 64 (≈ 141 µM) | > 80 | 15.8 | 19.14 | 16.11 | 17.9 | – |
| CC(=O)N(C1=NN(C(C)=O)C(c2cc3cccc(C)c3nc2Cl)S1)c1cc(F)ccc1F (configuration not stated) | 64 (≈ 135 µM) | 16 (≈ 33.7 µM) | 32 (≈ 67.4 µM) | 64 (≈ 135 µM) | – | 21.99 | 16.13 | 16.6 | 15.36 | > 80 |
| CC(=O)N1N=C(N(C(C)=O)C2CCCCCCC2)SC1c1cc2ccccc2nc1Cl (configuration not stated) | 128 (≈ 279 µM) | 128 (≈ 279 µM) | 64 (≈ 139 µM) | 256 (≈ 558 µM) | – | 14.57 | 14.33 | 18.82 | 17.86 | – |
| CC(=O)N1N=C(N(C(C)=O)C2CCCCC2)SC1c1cc2cccc(Cl)c2nc1Cl (configuration not stated) | 64 (≈ 138 µM) | 128 (≈ 275 µM) | 256 (≈ 550 µM) | 128 (≈ 275 µM) | – | 17.39 | 17.73 | 16.72 | 15.23 | – |
| S=C(N/N=C/c1cc2ccccc2nc1Cl)NC1CCCC1 | 64 (≈ 192 µM) | 128 (≈ 385 µM) | 128 (≈ 385 µM) | 128 (≈ 385 µM) | – | 19.52 | 21.07 | 22.58 | 21.12 | – |
| CC(=O)N(C1=NN(C(C)=O)C(c2cc3ccccc3nc2Cl)S1)c1ccc([N+](=O)[O-])cc1 (configuration not stated) | 64 (≈ 136 µM) | 64 (≈ 136 µM) | 64 (≈ 136 µM) | 64 (≈ 136 µM) | – | 14.29 | 14.92 | 17.03 | 14.34 | – |
| S=C(N/N=C/c1cc2cccc(Cl)c2nc1Cl)NC1CCCC1 | 128 (≈ 348 µM) | 256 (≈ 697 µM) | 128 (≈ 348 µM) | 256 (≈ 697 µM) | – | 17.68 | 13.15 | 15.17 | 17.18 | – |
| CC(=O)NC1=NN(C(C)=O)C(c2cc3cccc(C)c3nc2Cl)S1 (configuration not stated) | 64 (≈ 176 µM) | 64 (≈ 176 µM) | 256 (≈ 706 µM) | 256 (≈ 706 µM) | – | 13.66 | 16.77 | 18.08 | 18.34 | – |
| CC(=O)N(C1=NN(C(C)=O)C(c2cc3cccc(Cl)c3nc2Cl)S1)c1cc(F)ccc1F (configuration not stated) | 64 (≈ 129 µM) | 64 (≈ 129 µM) | 64 (≈ 129 µM) | 64 (≈ 129 µM) | – | 12.99 | 13.92 | 17.59 | 16.45 | – |
| Cc1cccc2cc(/C=N/NC(=S)NC3CCCCC3)c(Cl)nc12 | 128 (≈ 355 µM) | 256 (≈ 709 µM) | 256 (≈ 709 µM) | 128 (≈ 355 µM) | – | 12.75 | 11.08 | 15.66 | 21.27 | – |
| CC(=O)N1N=C(N(C(C)=O)C2CCCC2)SC1c1cc2cccc(C)c2nc1Cl (configuration not stated) | 128 (≈ 297 µM) | 64 (≈ 149 µM) | 128 (≈ 297 µM) | 128 (≈ 297 µM) | – | 19 | 17.71 | 15.13 | 16.08 | – |

The next compounds have a lower MIC (Staphylococcus aureus [3]) than those just listed; values first:

| MIC (Staphylococcus aureus [3]) [mg/L] | MIC (Streptococcus pyogenes [4]) [mg/L] | MIC (Salmonella typhimurium [7]) [mg/L] | MIC (Escherichia coli [9]) [mg/L] | Structure (SMILES) | viability at 48 h [1, 10] [%] | inhibition zone (IZ) (Staphylococcus aureus [2]) [mm] | inhibition zone (IZ) (Streptococcus pyogenes [5]) [mm] | inhibition zone (IZ) (Salmonella typhimurium [6]) [mm] | inhibition zone (IZ) (Escherichia coli [8]) [mm] | viability at 48 h [1] [%] |
| --- | --- | --- | --- | --- | --- | --- | --- | --- | --- | --- |
| 32 (≈ 72.9 µM) | 16 (≈ 36.5 µM) | 64 (≈ 146 µM) | 32 (≈ 72.9 µM) | CC(=O)N(C1=NN(C(C)=O)C(c2cc3ccccc3nc2Cl)S1)c1ccc(C)cc1 (configuration not stated) | > 80 | 18.27 | 17 | 16.89 | 16.4 | – |
| 32 (≈ 76.8 µM) | 32 (≈ 76.8 µM) | 32 (≈ 76.8 µM) | 64 (≈ 154 µM) | CC(=O)N1N=C(N(C(C)=O)C2CCCC2)SC1c1cc2ccccc2nc1Cl (configuration not stated) | > 80 | 20.63 | 19.93 | 18.6 | 19.79 | – |
| 32 (≈ 63.4 µM) | 64 (≈ 127 µM) | 32 (≈ 63.4 µM) | 32 (≈ 63.4 µM) | CC(=O)N(C1=NN(C(C)=O)C(c2cc3cccc(Cl)c3nc2Cl)S1)c1ccc([N+](=O)[O-])cc1 (configuration not stated) | > 80 | 19.81 | 16.32 | 17.25 | 12.56 | – |
| 32 (≈ 90.2 µM) | 32 (≈ 90.2 µM) | 64 (≈ 180 µM) | 64 (≈ 180 µM) | Cc1ccc(NC(=S)N/N=C/c2cc3ccccc3nc2Cl)cc1 | – | 17.93 | 17.43 | 18.02 | 16.65 | – |
| 32 (≈ 72.9 µM) | 16 (≈ 36.5 µM) | 32 (≈ 72.9 µM) | 32 (≈ 72.9 µM) | CC(=O)N(C1=NN(C(C)=O)C(c2cc3ccccc3nc2Cl)S1)c1ccccc1C (configuration not stated) | > 80 | 15.66 | 17.14 | 16.06 | 15.84 | – |
| 16 (≈ 34.7 µM) | 64 (≈ 139 µM) | 32 (≈ 69.4 µM) | 32 (≈ 69.4 µM) | CC(=O)N(C1=NN(C(C)=O)C(c2cc3ccccc3nc2Cl)S1)c1cc(F)ccc1F (configuration not stated) | – | 17.41 | 14.74 | 16.67 | 20.13 | > 80 |
| 16 (≈ 33.8 µM) | 64 (≈ 135 µM) | 32 (≈ 67.6 µM) | 32 (≈ 67.6 µM) | CC(=O)N(C1=NN(C(C)=O)C(c2cc3cccc(Cl)c3nc2Cl)S1)c1ccccc1C (configuration not stated) | > 80 | 19.76 | 13.84 | 16.86 | 15.59 | – |

From ChEMBL document CHEMBL1799921, “3-(1,3,4-Thiadiazole-2-yl)quinoline derivatives: synthesis, characterization and anti-microbial activity” (Eur J Med Chem, 2011)
